# Values joined by “and” are separate entries in the source; they are usually repeats but may differ in a detail not shown here. Identical values can stand only once. “Also recorded” adds a separate entry of the source. Like-named read-outs stand apart in the source and are kept apart here. Marks after values point to notes of the source that are not given here.
# Experiments:
# [1] = cited from earlier work
# [2] = Radiation dose of other ^18F-labeled radioligands; assay type: in vivo; conditions: approximate effective dose calculated from the reported doses of individual organs
# [3] = Residence times of source organs from whole-body imaging; assay type: in vivo, humans; conditions: mean±SD
# Outline: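 Residence time = area under each organ's time–activity curve (fraction of injected activity). Decay correction was removed and recovery correction applied (first-frame body activity vs dose-calibrator value). Area was trapezoidal to end of imaging, then physical decay only to infinity. Right-lung activity was scaled by the lung mass ratio 1:1.87. Organs spanning beds used the timing of their main bed position.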
# [4] = Radiation absorbed doses by Medical Internal Radiation Dose scheme; assay type: in vivo, humans
# Outline: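 Mean residence times of seven subjects were entered for a 70-kg adult male model. Red marrow residence came from the lumbar vertebrae, with all vertebral activity assigned to marrow, × 100/11.7. […] Bladder used the dynamic model with a 2.4-h voiding interval. Maximal injectable activity was derived from dose per MBq against the annual dose limits.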
# mGluR5 = conditions: late time points; ref [3]; cited from earlier work
# [5] = assay type: in vivo, humans
# [6] = system: glutathione S-transferase; conditions: both in vitro and in vivo, via glutathione S-transferase, ref [16]; cited from earlier work
# [7] = Whole-body PET biodistribution after intravenous injection of ^18F-SP203; assay type: in vivo, humans
# Outline: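 Seven healthy volunteers (3 female, 4 male) received 141±41 MBq i.v. 2-D dynamic whole-body PET covered seven 15-cm bed positions (head to upper thigh) in 16 frames (15 s–4 min), 300 min total, including three 30-min rest periods. OSEM reconstruction with attenuation and scatter correction. Regions were drawn per coronal slice (high-uptake organs) or on summed slices (low-uptake). Uptake was expressed as % injected activity, mean±SD.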
# [8] = ref Communication from R.M. Kessler
compound,measurement,setting,value
C[C@]12CCC(=O)C[C@@H]1CC[C@@H]1[C@@H]2CC[C@]2(C)[C@@H](O)[C@@H]([18F])C[C@@H]12 [^18F-Fluorodihydrotestosterone],Dose to red marrow,[1]; ref [20],18.7 μSv/MBq
same,Effective dose,[2]; ref [20],~12.5^a μSv/MBq
CNc1ccc(-c2nc3ccc(O)cc3s2)cc1[18F] [^18F-GE067],Dose to red marrow,[1]; ref [22],15.3 μSv/MBq
same,Effective dose,[1]; ref [22],33.8 μSv/MBq
COC(=O)[C@H]1[C@@H](c2ccc(I)cc2)C[C@@H]2CC[C@H]1N2CCC[18F] [^18F-FPCIT],Dose to red marrow,[1]; ref [25],5.1 μSv/MBq
same,Effective dose,[2]; ref [25],~8.6^a μSv/MBq
N[C@@H](Cc1cc(O)c(O)cc1[18F])C(=O)O [^18F-FDOPA],Dose to red marrow,[1]; ref [24],10.5 μSv/MBq
same,Effective dose,[1]; ref [24],19.9 μSv/MBq
Cc1cn([C@H]2C[C@H]([18F])[C@@H](CO)O2)c(=O)[nH]c1=O [^18F-Fluorothymidine],Dose to red marrow,[1]; ref [19],24.0 μSv/MBq
same,Effective dose,[2]; ref [19],~15.5^a μSv/MBq
C=CCN1CCC[C@H]1CNC(=O)c1cc(CCC[18F])cc(OC)c1OC [^18F-Fallypride],Dose to red marrow,[1]; [8],19.5 μSv/MBq
same,Effective dose,[1]; [8],21.1 μSv/MBq
Fc1ncccc1OC[C@@H]1CCN1 [^18F-Fluoro-A-85380],Dose to red marrow,[1]; ref [23],14.1 μSv/MBq
same,Effective dose,[1]; ref [23],23.7 μSv/MBq
COC(=O)[C@H]1[C@@H](c2ccc(Cl)cc2)C[C@@H]2CC[C@H]1N2CC[18F] [^18F-FECNT],Dose to red marrow,[1]; ref [21],16.1 μSv/MBq
same,Effective dose,[1]; ref [21],15.8 μSv/MBq
"N#Cc1cc(F)cc(C#Cc2csc(C[18F])n2)c1 [^18F-SP203, 3-fluoro-5-(2-(2-^18F-(fluoromethyl)-thiazol-4-yl)ethynyl)benzonitrile]","Residence time, brain","[3]; brain, seven subjects",0.192 h and 0.192 ± 0.048 h
same,"Residence time, gallbladder","[3]; gallbladder, seven subjects",0.018 h and 0.018 ± 0.009 h
same,"Residence time, heart","[3]; heart, seven subjects",0.024 h and 0.024 ± 0.008 h
same,"Residence time, kidney","[3]; kidney, seven subjects",0.037 ± 0.004 h
same,"Residence time, liver","[3]; liver, seven subjects",0.091 h and 0.091 ± 0.015 h
same,"Residence time, lungs","[3]; lungs, seven subjects",0.065 h and 0.065 ± 0.017 h
same,"Residence time, red marrow",[3]; red marrow (from lumbar vertebrae x 100/11.7),0.307 h and 0.307 ± 0.063 h
same,"Residence time, remainder of body",[3]; remainder of body,1.585 ± 0.147 h
same,"Residence time, spleen","[3]; spleen, seven subjects",0.014 h and 0.014 ± 0.004 h
same,Maximal injectable activity per year,"[4]; Europe, effective dose limit 10 mSv per year",no more than 562 MBq
same,"Radiation dose, brain",[4],127.0 mrem/mCi
same,"Radiation dose, brain",[4]; standard reference man,34.5 μSv/MBq
same,Radioactivity in the skull in human brain imaging,mGluR5,moderate uptake of radioactivity in the skull; also recorded: moderate amount of radioactivity accumulation in the skull
same,Pharmacological effects during the 5-h scan,"[5]; 141±41 MBq (1.9±1.0 nmol SP203) i.v., subject reports, ECG, blood pressure, pulse rate, respiration rate",no pharmacological effects
same,Effects in blood and urine tests,[5]; acquired 7 to 24 h after radioligand injection,no effects were noted
same,Defluorination in rat brain,[6],defluorinated
same,"Time of peak uptake in brain, kidneys, lungs, heart and spleen",[7]; after injection,≤ 8 min
same,Distribution of radioactivity in the skeleton,[7]; bone structures with vs without red marrow,most of the radioactivity was in bone structures that contain red marrow and not in those without red marrow; also recorded: the majority of activity in the human skeleton was in the red marrow rather than in bone itself; also recorded: most of the radioactivity was in bone structures that contain red marrow and not in bones without red marrow
same,Peak uptake in brain,"[7]; brain, seven healthy humans, i.v.",11 % of injected activity
same,Radioactivity accumulated in gallbladder (asymptote / maximum),[7]; gallbladder,0.9 % of injected activity
same,Time to reach asymptote / maximum in gallbladder,[7]; gallbladder,≤ 100 min
same,Peak uptake in heart,[7]; heart,3.4 % of injected activity
same,Defluorination in humans,[7]; judged from distribution of radioactivity in bone structures with various proportions of bone and red marrow,undergoes little defluorination
same,Peak uptake in liver,"[7]; liver, seven healthy humans, i.v.",12.8±3.4 % of injected activity
same,Peak uptake in lungs,[7]; lungs,4.7 % of injected activity and 4.7±1.5 % of injected activity
same,Radioactivity accumulated in red marrow (asymptote),[7]; red marrow,14 % of injected activity
same,Time to reach asymptote in red marrow,[7]; red marrow,≤ 100 min
FC(F)(F)c1nnnn1-c1ccc(OC[18F])c(CN[C@H]2CCCN[C@H]2c2ccccc2)c1 [^18F-SPARQ],Dose to red marrow,[1]; ref [7],15.8 μSv/MBq
same,Effective dose,[1]; ref [7],29.3 μSv/MBq
